Legend:
Mus musculus [1] = test: Trypanocidal Activity at I.C.E. value 0.7 when administered subcutaneously.; format: functional
How it was run: (§1)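 Mice, in groups of five per dose, were given a standard inoculum of blood-stage T. rhodesiense that is lethal to all untreated controls, then dosed subcutaneously. Usually 11 dose levels were used (2^n × 0.42 mg/kg).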

Mus musculus [2] = test: Trypanocidal Activity at I.C.E. value 0.67 when administered subcutaneously.; format: functional; how it was run: as §1
Mus musculus [3] = test: Trypanocidal Activity at I.C.E. value 0.53 when administered perorally.; format: functional
Mus musculus [4] = test: Trypanocidal Activity at I.C.E. value 0.68 when administered subcutaneously.; format: functional; how it was run: as §1
Mus musculus [5] = test: Curative activity of the Compound after Subcutaneous administration at a dose of 1.67 mg/kg and I.C.E. value of 0.54 for 30 days; 10/10; format: functional
Mus musculus [6] = test: Trypanocidal Activity at I.C.E. value 0.48 when administered perorally.; format: functional
Mus musculus [7] = test: Fraction of mice that were cured after subcutaneous administration at a dose of 53 mg/kg and I.C.E. value of 0.54; format: functional
Mus musculus [8] = test: Curative activity of the Compound after Subcutaneous administration at a dose of 26 mg/kg ( T-Toxic) and I.C.E. value of 0.54 for 30 days; 11/15; format: functional
Mus musculus [9] = test: Curative activity of the Compound after oral administration at a dose of 13 mg/kg and I.C.E. value of 0.49 for 30 days; 2/5; format: functional
Mus musculus [10] = test: Curative activity of the Compound after oral administration at a dose of 424 mg/kg ( T-Toxic)and I.C.E. value of 0.49 for 30 days; 10/10; format: functional
Mus musculus [11] = test: Fraction of mice that were cured after subcutaneous administration at a dose of 0.42 mg/kg and I.C.E. value of 0.54; format: functional
Mus musculus [12] = test: Curative activity of the Compound after Subcutaneous administration at a dose of 3.3 mg/kg and I.C.E. value of 0.54 for 30 days; 24/25; format: functional
Mus musculus [13] = test: Fraction of mice that were cured after oral administration at a dose of 53 mg/kg and I.C.E. value of 0.84; format: functional
Mus musculus [14] = test: Curative activity of the Compound after oral administration at a dose of 53 mg/kg ( T-Toxic) and I.C.E. value of 0.49 for 30 days; 5/5; format: functional
Mus musculus [15] = test: Curative activity of the Compound after Subcutaneous administration at a dose of 6.6 mg/kg and I.C.E. value of 0.54 for 30 days; 5/5; format: functional
Mus musculus [16] = test: Fraction of mice that were cured after oral administration at a dose of 1.67 mg/kg and I.C.E. value of 0.84; format: functional
Mus musculus [17] = test: Fraction of mice that were cured after oral administration at a dose of 106 mg/kg and I.C.E. value of 0.49
Mus musculus [18] = test: Fraction of mice that were cured after subcutaneous administration at a dose of 13 mg/kg and I.C.E. value of 0.54; format: functional
Mus musculus [19] = test: Fraction of mice that were cured after subcutaneous administration at a dose of 6.6 mg/kg and I.C.E. value of 0.54; format: functional
Mus musculus [20] = test: Fraction of mice that were cured after subcutaneous administration at a dose of 212 mg/kg and I.C.E. value of 0.54; format: functional
Mus musculus [21] = test: Curative activity of the Compound after Subcutaneous administration at a dose of 0.83 mg/kg and I.C.E. value of 0.54 for 30 days; 27/30; format: functional
Mus musculus [22] = test: Trypanocidal Activity at I.C.E. value 0.54 when administered subcutaneously.; format: functional
How it was run: (§2)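 Blood-stage T. rhodesiense infection came from a standard inoculum lethal to all untreated mice. Drug was given by subcutaneous injection to groups of five mice. Survival beyond 30 days counted as cure. […] Sub-curative doses scored 0, and data were normalized at each dose.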

Mus musculus [23] = test: Fraction of mice that were cured after subcutaneous administration at a dose of 3.3 mg/kg and I.C.E. value of 0.54; format: functional
Mus musculus [24] = test: Fraction of mice that were cured after subcutaneous administration at a dose of 424 mg/kg and I.C.E. value of 0.54; format: functional
Mus musculus [25] = test: Curative activity of the Compound after oral administration at a dose of 106 mg/kg ( T-Toxic)and I.C.E. value of 0.49 for 30 days; 5/5; format: functional
Mus musculus [26] = test: Fraction of mice that were cured after oral administration at a dose of 13 mg/kg and I.C.E. value of 0.84; format: functional
Mus musculus [27] = test: Fraction of mice that were cured after oral administration at a dose of 3.3 mg/kg and I.C.E. value of 0.84; format: functional
Mus musculus [28] = test: Fraction of mice that were cured after oral administration at a dose of 26 mg/kg and I.C.E. value of 0.84; format: functional
Mus musculus [29] = test: Fraction of mice that were cured after oral administration at a dose of 0.83 mg/kg and I.C.E. value of 0.84; format: functional
Mus musculus [30] = test: Fraction of mice that were cured after oral administration at a dose of 212 mg/kg and I.C.E. value of 0.84; format: functional
Mus musculus [31] = test: Fraction of mice that were cured after subcutaneous administration at a dose of 1.67 mg/kg and I.C.E. value of 0.54; format: functional
Mus musculus [32] = test: Curative activity of the Compound after oral administration at a dose of 212 mg/kg ( T-Toxic)and I.C.E. value of 0.49 for 30 days; 5/5; format: functional
Mus musculus [33] = test: Curative activity of the Compound after oral administration at a dose of 26 mg/kg and I.C.E. value of 0.49 for 30 days; 10/10; format: functional
Mus musculus [34] = test: Fraction of mice that were cured after subcutaneous administration at a dose of 0.83 mg/kg and I.C.E. value of 0.54; format: functional
Mus musculus [35] = test: Fraction of mice that were cured after oral administration at a dose of 6.6 mg/kg and I.C.E. value of 0.84; format: functional
Mus musculus [36] = test: Fraction of mice that were cured after subcutaneous administration at a dose of 26 mg/kg and I.C.E. value of 0.54; format: functional
Mus musculus [37] = test: Curative activity of the Compound after Subcutaneous administration at a dose of 0.42 mg/kg and I.C.E. value of 0.54 for 30 days; 2/5; format: functional
Mus musculus [38] = test: Fraction of mice that were cured after oral administration at a dose of 0.42 mg/kg and I.C.E. value of 0.84; format: functional
Mus musculus [39] = test: Fraction of mice that were cured after oral administration at a dose of 424 mg/kg and I.C.E. value of 0.84; format: functional
Mus musculus [40] = test: Curative activity of the Compound after Subcutaneous administration at a dose of 13 mg/kg and I.C.E. value of 0.54 for 30 days; 10/10; format: functional
Mus musculus [41] = test: Fraction of mice that were cured after subcutaneous administration at a dose of 106 mg/kg and I.C.E. value of 0.54; format: functional
Mus musculus [42] = test: Trypanocidal Activity at I.C.E. value 0.28 when administered perorally.; format: functional
Mus musculus [43] = test: Trypanocidal Activity at I.C.E. value 0.83 when administered subcutaneously.; format: functional; how it was run: as §1
Mus musculus [44] = test: Trypanocidal Activity at I.C.E. value 0.39 when administered subcutaneously.; format: functional; how it was run: as §2
Mus musculus [45] = test: Trypanocidal Activity at I.C.E. value 0.50 when administered perorally.; format: functional
Mus musculus [46] = test: Trypanocidal Activity at I.C.E. value 0.16 when administered perorally.; format: functional
Mus musculus [47] = test: Trypanocidal Activity at I.C.E. value 0.31 when administered subcutaneously.; format: functional; how it was run: as §2
Mus musculus [48] = test: Trypanocidal Activity at I.C.E. value 0.58 when administered subcutaneously.; format: functional; how it was run: as §1
Mus musculus [49] = test: Trypanocidal Activity at I.C.E. value 0.51 when administered perorally.; format: functional
Mus musculus [50] = test: Trypanocidal Activity at I.C.E. value 0.24 when administered subcutaneously; format: functional; how it was run: as §2
Mus musculus [51] = test: Trypanocidal Activity at I.C.E. value 0.65 when administered subcutaneously.; format: functional; how it was run: as §1
[52] = tested on: Trypanosoma brucei rhodesiense; test: In Vitro Trypanosomal activity in rats was measured uptake of radiolabeled Leucine; format: functional; conditions: read-out: ID50 (the source's name)
How it was run: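 Trypanosomes harvested from infected rats, cultured 3 h with several concentrations of drug, usually 0.1–100 µg/mL. Radiolabeled L-leucine uptake measured. ID50 is the concentration in µg/mL giving 50% inhibition of incorporation.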

[53] = tested on: Trypanosoma brucei rhodesiense; test: In Vitro Trypanosomal activity in rats was measured uptake of radiolabeled Thymidine; format: functional; conditions: read-out: ID50 (the source's name)
How it was run: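 Parasites harvested from infected rats and incubated 3 h across a drug concentration series, usually 0.1–100 µg/mL. Incorporation of radiolabeled thymidine measured. ID50 is the concentration (µg/mL) producing 50% inhibition.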

Mus musculus [54] = test: Trypanocidal Activity at I.C.E. value 0.44 when administered subcutaneously.; format: functional; how it was run: as §2
Mus musculus [55] = test: Trypanocidal Activity at I.C.E. value 0.25 when administered perorally.; format: functional
Mus musculus [56] = test: Trypanocidal Activity at I.C.E. value 0.61 when administered subcutaneously.; format: functional; how it was run: as §1

Br.Cc1cccc2n1cc(COc1ccc(/C=N/NC3=NCCCN3)cc1)[n+]2C.[Br-]
CD50 (Mus musculus [1]): 0.8 mg/kg | CD50 (Mus musculus [2]): 0.4 mg/kg

Br.Cn1c(COc2ccc(/C=N/NC3=NCCN3)cc2)[n+](C)c2ccccc21.[Br-]
CD50 (Mus musculus [3]): 13 mg/kg | CD50 (Mus musculus [4]): 0.2 mg/kg

C[n+]1c(-c2ccc(/C=N/NC(=N)N)cc2)cn2ccccc21.Cc1ccc(S(=O)(=O)O)cc1.Cc1ccc(S(=O)(=O)[O-])cc1
Survivors (Mus musculus [5]): 10 | CD50 (Mus musculus [6]): 26 mg/kg | Fraction cured (Mus musculus [7]): 0 | Survivors (Mus musculus [8]): 11 | Survivors (Mus musculus [9]): 2 | Survivors (Mus musculus [10]): 10 | Fraction cured (Mus musculus [11]): 0.4 | Survivors (Mus musculus [12]): 24 | Fraction cured (Mus musculus [13]): 1 | Survivors (Mus musculus [14]): 5 | Survivors (Mus musculus [15]): 5 | Fraction cured (Mus musculus [16]): 0 | Fraction cured (Mus musculus [17]): 1 | Fraction cured (Mus musculus [18]): 1 | Fraction cured (Mus musculus [19]): 1 | Fraction cured (Mus musculus [20]): 0 | Survivors (Mus musculus [21]): 27 | CD50 (Mus musculus [22]): 0.8 mg/kg | Fraction cured (Mus musculus [23]): 0.96 | Fraction cured (Mus musculus [24]): 0 | Survivors (Mus musculus [25]): 5 | Fraction cured (Mus musculus [26]): 0.4 | Fraction cured (Mus musculus [27]): 0 | Fraction cured (Mus musculus [28]): 1 | Fraction cured (Mus musculus [29]): 0 | Fraction cured (Mus musculus [30]): 1 | Fraction cured (Mus musculus [31]): 1 | Survivors (Mus musculus [32]): 5 | Survivors (Mus musculus [33]): 10 | Fraction cured (Mus musculus [34]): 0.9 | Fraction cured (Mus musculus [35]): 0 | Fraction cured (Mus musculus [36]): 0.73 | Survivors (Mus musculus [37]): 2 | Fraction cured (Mus musculus [38]): 0 | Fraction cured (Mus musculus [39]): 1 | Survivors (Mus musculus [40]): 10 | Fraction cured (Mus musculus [41]): 0

CCCCSc1ccc2n(c1)cc(-c1ccc(/C=N/NC(=N)N)cc1)[n+]2C.Cc1ccc(S(=O)(=O)O)cc1.Cc1ccc(S(=O)(=O)[O-])cc1
CD50 (Mus musculus [42]): 106 mg/kg | CD50 (Mus musculus [43]): 0.4 mg/kg

C[n+]1c(-c2ccc(/C=N/NC(=N)N)cc2)cn2cc(Cl)ccc21.Cc1ccc(S(=O)(=O)O)cc1.Cc1ccc(S(=O)(=O)[O-])cc1
CD50 (Mus musculus [44]): 1.6 mg/kg | CD50 (Mus musculus [45]): 13 mg/kg

Br.C[n+]1ccccc1COc1ccc(/C=N/NC2=NCCCN2)cc1.[Br-]
CD50 (Mus musculus [46]): 212 mg/kg | CD50 (Mus musculus [47]): 6.6 mg/kg

Br.C[n+]1c(-c2ccc(/C=C/C=N/NC3=NCCCN3)cc2)cn2ccccc21.[Br-]
CD50 (Mus musculus [48]): 0.06 mg/kg | CD50 (Mus musculus [49]): 13 mg/kg

Br.C/N=C(/N/N=C/c1ccc(-c2cn3ccccc3[n+]2C)cc1)SC.[Br-]
CD50 (Mus musculus [50]): 26 mg/kg

C[n+]1c(-c2ccc(/C=N/Nc3nc[nH]n3)cc2)cn2ccccc21.[Br-]
CD50 (Mus musculus [51]): 0.8 mg/kg | IC50 [52]: > 10 µg/mL | IC50 [53]: 0.5 µg/mL

Br.CC/N=C(\NCC)N/N=C/c1ccc(OCc2cn3ccccc3[n+]2C)cc1.[Br-]
CD50 (Mus musculus [54]): 0.8 mg/kg | CD50 (Mus musculus [55]): 106 mg/kg

CCNC(=N)N/N=C/c1ccc(/C=C/c2n(C)cc[n+]2C)cc1.Cc1ccc(S(=O)(=O)O)cc1.Cc1ccc(S(=O)(=O)[O-])cc1
CD50 (Mus musculus [56]): 0.11 mg/kg

Source: ChEMBL document CHEMBL1124947, “Cationic antiprotozoal drugs. Trypanocidal activity of 2-(4'-formylphenyl)imidazo[1,2-a]pyridinium guanylhydrazones and related derivatives of quaternary heteroaromatic compounds” (J Med Chem, 1990)
